High-throughput results (PubChem)
This is a sample that favours compounds with a hit; in the whole collection about 5.7% have one here.
SKKanGAS inh = S. pyogenes SKKanGAS growth inhibitors in kanamycin, primary screen, streptokinase expression inhibitor project, SKKanGAS strain, BacTiter-Glo luminescence; 300,000 compounds, 1.3% hits; inhibition, % at 7.5 µM; 6 h;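 active = mean replicate score, as percent of positive control median, at least 50; inconclusive = mean below 50 but one replicate at or above 50; inactive = mean and every replicate below 50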;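 note: strain carries kanamycin resistance gene driven by streptokinase promoter and grows in 40 µg/ml kanamycin; loss of luminescence reflects streptokinase promoter inhibition or plain growth inhibition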
Mdm2 MdmX PPI = inhibitors of human Mdm2-MdmX association, primary screen, cell-based, luminescence, split luciferase, SaOS-2, uHTS. Protein Mdm4 (Homo sapiens) + E3 ubiquitin-protein ligase Mdm2 (Homo sapiens), …. SaOS-2 split-luciferase Mdm2/MdmX complementation. inhibition, % at 8 µM. 330,000 compounds, 3% hits;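 active = inhibition of at least 50% at 8 µM in the primary screen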
Target sequence (O15151 whole entry, looked up): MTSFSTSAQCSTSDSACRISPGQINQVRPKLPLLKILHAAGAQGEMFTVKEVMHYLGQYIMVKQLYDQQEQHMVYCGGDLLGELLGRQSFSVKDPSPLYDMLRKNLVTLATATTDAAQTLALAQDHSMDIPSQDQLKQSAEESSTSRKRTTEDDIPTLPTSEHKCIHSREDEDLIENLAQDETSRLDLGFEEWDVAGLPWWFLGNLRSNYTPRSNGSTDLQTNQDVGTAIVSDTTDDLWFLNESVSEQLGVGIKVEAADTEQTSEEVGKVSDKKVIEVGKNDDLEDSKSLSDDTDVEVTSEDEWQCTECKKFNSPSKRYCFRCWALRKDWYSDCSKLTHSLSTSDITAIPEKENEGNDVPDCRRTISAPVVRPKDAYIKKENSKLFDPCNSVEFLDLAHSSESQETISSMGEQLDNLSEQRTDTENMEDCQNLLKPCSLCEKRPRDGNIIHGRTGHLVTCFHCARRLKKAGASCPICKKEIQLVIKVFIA
Target sequence (Q00987 whole entry, looked up): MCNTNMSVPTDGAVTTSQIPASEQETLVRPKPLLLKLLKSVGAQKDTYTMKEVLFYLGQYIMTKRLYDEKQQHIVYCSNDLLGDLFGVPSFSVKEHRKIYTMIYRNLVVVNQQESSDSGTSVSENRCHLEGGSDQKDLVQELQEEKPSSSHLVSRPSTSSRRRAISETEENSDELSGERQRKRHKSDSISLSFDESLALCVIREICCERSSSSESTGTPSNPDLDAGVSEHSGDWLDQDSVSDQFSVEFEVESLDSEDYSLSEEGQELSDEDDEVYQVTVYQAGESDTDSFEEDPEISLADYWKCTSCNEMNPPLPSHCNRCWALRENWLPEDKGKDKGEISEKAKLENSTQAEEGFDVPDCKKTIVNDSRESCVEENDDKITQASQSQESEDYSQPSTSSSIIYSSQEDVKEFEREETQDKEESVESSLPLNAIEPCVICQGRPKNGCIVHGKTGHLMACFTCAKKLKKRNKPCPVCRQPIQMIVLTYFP
Beta cell apopt = inhibitors of cytokine-induced beta cell apoptosis, primary screen, luminescence | protection from apoptosis, % (concentration not given with the values) | INS-1E cytokine-induced death, ATP luminescence, 48 h; percent of positive-control rescue, neutral wells zero | 300,000 compounds, 0.8% hits;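 active = Every replicate reaches about 75%, or at least half do and their mean reaches it too, limit read from the data; inconclusive = At least half of replicates reach the limit but their mean does not; inactive = Under half of replicates reach the limit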;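 note: higher means more ATP so stronger rescue from cytokine killing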
Calb FLC = C. albicans growth inhibition with fluconazole, primary screen, CaCi-2 strain, Alamar Blue fluorescence; C. albicans CaCi-2 (fluconazole-resistant clinical isolate) + fluconazole, 48 h; growth inhibition, % (test concentration not listed); 300,000 compounds, 0.57% hits;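 active = growth inhibition above about 58% in most replicates, limit read from the data, passing the limit was not always enough; inconclusive = exactly half the replicates above a set limit; inactive = most replicates below a set limit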;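 note: all wells also contain fluconazole at 8 µg/ml as a sub-toxic cotreatment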
CSC inhib = cancer stem cell viability inhibitors, primary screen, luminescence | AID 2717, 2010 | cancer stem cell-like cells viability | 300,000 compounds, 1.1% hits | inhibition, % at 7.5 µM; in the data active = inhibition above about 75%; inconclusive = no clear call, values can overlap the other calls; tested in HMLE shEcad cells
T cruzi inh = inhibitors of intracellular T. cruzi growth, primary screen, luminescence, NIH3T3 host cells; inhibition, % (no concentration beside the values); AID 1885, 2009; T. cruzi beta-gal in NIH3T3, 90 h; 300,000 compounds, 1.4% hits;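 active = mean inhibition across valid replicates above about 55%, limit read from the data; inconclusive = mean below that limit but half or more replicates reach it; inactive = mean below it, under half of replicates reach it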;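 note: signal also drops with host cell toxicity which is not excluded here; higher percent means less beta-gal luminescence so fewer parasites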
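compound dosing = single 50 nL compound addition per well in DMSO | material = NIH/3T3 host cells with β-galactosidase reporter T. cruzi | input = 5,000 host fibroblasts per well | timing = ≥90 h infection period, 3 h prior cell attachment | read-out basis = percent inhibition of parasite-derived β-gal signal | detection = GalScreen β-gal luminescence, detergent lysis, 60 min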
Mdm2 MdmX conf = Mdm2-MdmX complex disruptors, retested hits, confirmation, luminescence, single concentration; Mdm2-MdmX binding, luminescent assay; inhibition, % at 8 µM; 10,000 compounds, 55% hits; shares compounds with Mdm2 MdmX PPI; in the data active = inhibition above about 40%
FLuc counter = full-length luciferase signal inhibition, confirmation, counter-screen for Mdm2/MdmX interaction inhibitor project, cell-based, single concentration, SaOS-2; shares compounds with Mdm2 MdmX PPI; SaOS-2 full-length luciferase counterscreen, luminescence; inhibition, % at 8 µM; 6,200 compounds, 77% hits; AID 504607, 2011;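 active = mean inhibition at 8 µM reaching about 37%, which flags the compound as non-specific, limit read from the data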;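 note: p53-null SaOS-2 cells with luciferase driven by a doxycycline-inducible promoter; compound on cells about two nights before reading with doxycycline added after day one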
Large screens that a line does not name were inactive (follow-up assays come after a bar, where shown).

O=C(Nc1cccc(S(=O)(=O)N2CCOCC2)c1)c1cnn2c(C(F)F)cc(-c3ccccc3)nc12	none
CCOc1ccc(NC(=O)COc2ccccc2C(=O)NCc2ccccc2)cc1	none (no result: SKKanGAS inh, Calb FLC, T cruzi inh)
COc1ccc(-n2nnnc2SCC(=O)NCCc2ccccc2)cc1OC	none
COc1ccc(/C=C2/SC(=S)N(CCCC(=O)Nc3cccc(O)c3)C2=O)cc1	Mdm2 MdmX PPI 83 (no result: CSC inhib) | Mdm2 MdmX conf 43 | FLuc counter inactive
Cc1c(C(=O)OC/C(O)=C(\C#N)c2nc3ccccc3[nH]2)oc2ccc(Br)cc12	Mdm2 MdmX PPI 84.6 | Mdm2 MdmX conf inactive
Cc1c(C(=O)O)c2cc(O)ccc2n1-c1ccccc1	none
CC1=CC(C)[C@H](/C=N/n2c(=O)[nH]c3c([nH]c4ccc(C)cc43)c2=O)C(C)C1 (stereo partly drawn)	Mdm2 MdmX PPI 86.2, CSC inhib 87.3 | Mdm2 MdmX conf inactive
Cc1cc(N2CCN(C)CC2)nc2ccc(NC(=S)N3CCN(c4ccc(F)cc4)CC3)cc12	Mdm2 MdmX PPI 94, CSC inhib inconclusive | Mdm2 MdmX conf inactive
CCOc1ccc(NC(=S)N(CCCN2CCCC2)Cc2cccn2Cc2ccc(Cl)cc2)cc1	Mdm2 MdmX PPI 65 (no result: CSC inhib) | Mdm2 MdmX conf inactive
CC(=O)Nc1ccc(Nc2cc(C(C)C)nc3c(-c4ccccc4)c(C)nn23)cc1	SKKanGAS inh 87.7, Mdm2 MdmX PPI 55.4, CSC inhib 84.1, T cruzi inh 67.6 (no result: Beta cell apopt) | Mdm2 MdmX conf 42.9 | FLuc counter 54.0
CCN(CC)CCOC(=O)c1ccc(NC(=O)c2cn(-c3ccccc3)nc2-c2cccs2)cc1	Mdm2 MdmX PPI 50.4 (no result: SKKanGAS inh, Beta cell apopt, Calb FLC, CSC inhib, T cruzi inh) | Mdm2 MdmX conf inactive | FLuc counter 101.0
O=C1C(=O)N(C2CCS(=O)(=O)C2)C(c2cccc(O)c2)/C1=C(/O)c1ccc(Cl)cc1 (stereo not drawn)	none (no result: Calb FLC)
N#CC1=C(N)Oc2c(ccc3cccnc23)C1c1ccccc1 (stereo not drawn)	Mdm2 MdmX PPI 75, Beta cell apopt 97 | Mdm2 MdmX conf 58 | FLuc counter 54
O=C(Nc1ccc(N2CCN(C(=O)c3ccc(Cl)cc3)CC2)cc1)c1cc2ccccc2o1	Calb FLC inconclusive
O=C(Nc1nc2ccccc2s1)c1ccccc1[N+](=O)[O-]	none
COc1ccc(C(=O)Nc2ccc(C)cn2)c(OC)c1	Mdm2 MdmX PPI 67.8, Calb FLC inconclusive (no result: Beta cell apopt) | Mdm2 MdmX conf 66.9 | FLuc counter 85.1
Cc1cc(SCc2cccc(C(F)(F)F)c2)nc(=O)[nH]1	none
Cc1ccccc1C(=O)Nc1sc(C)c(C)c1C(=O)c1ccccc1	none
Cc1cc(-c2ccccc2)nc(N/N=C/c2ccc(O)cc2)n1	none (no result: SKKanGAS inh, Beta cell apopt, Calb FLC, CSC inhib, T cruzi inh)
COc1ccc2cc3cc(C(=O)Nc4ccccc4N4CCN(C)CC4)oc3nc2c1	Mdm2 MdmX PPI 101, T cruzi inh 67 | Mdm2 MdmX conf inactive
COc1ccc(S(=O)(=O)Nc2cccc(-c3ccc4nncn4n3)c2)c(OC)c1	none
COc1ccc(-c2c(C)nc3c(-c4ccccn4)cnn3c2N)cc1	none (no result: Mdm2 MdmX PPI)
O=C(O)C(Cc1c[nH]c2ccccc12)NS(=O)(=O)c1cccc(Cl)c1Cl (stereo not drawn)	none
S=C(NCCCN1CCOCC1)N1CCN(c2nc(-c3ccc(Cl)cc3)cs2)CC1	Mdm2 MdmX PPI 62, Beta cell apopt 85, Calb FLC inconclusive, CSC inhib 104 | Mdm2 MdmX conf inactive
Cc1ccc[n+](CC(=O)/C=C2\N(C)c3ccccc3C2(C)C)c1	none
Cc1c(CCO)c(=O)n2c([nH]c3ccccc32)c1C#N	none
